Results reported in ChEMBL document CHEMBL3098130, “Discovery of Novel Putative Inhibitors of UDP-GlcNAc 2-Epimerase as Potent Antibacterial Agents” (ACS Med Chem Lett, 2013).

Columns and labels:
Mus musculus [1] = experiment: Tmax in CD1 mouse at 25 mg/kg, ip; assay type: ADME, organism-based; parameters: dose 25 mg/kg, route intraperitoneal; settings: in vivo
Method in brief: (§1)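 Female CD-1 mice, single intraperitoneal dose of 25, 50 or 100 mg/kg; the 50 mg/kg BID group was dosed twice. Plasma levels were followed over time to derive tmax, Cmax, half-life, Vz, clearance and AUC. Time above MIC was taken against a 2000 ng/mL plasma threshold.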

Pseudomonas aeruginosa = experiment: Antibacterial activity against Pseudomonas aeruginosa assessed as growth inhibition measured for 3 days by broth microdilution method; assay type: functional
Method in brief: (§2)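 MIC by broth microdilution against a panel of Gram-positive and Gram-negative strains (ATCC-type numbers where given). Run in triplicate on three different days.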

Streptococcus agalactiae = experiment: Antibacterial activity against Streptococcus agalactiae 12386 assessed as growth inhibition measured for 3 days by broth microdilution method; assay type: functional; settings: Streptococcus agalactiae, 12386, 72 h; method in brief: as §2
Mus musculus [2] = experiment: AUC in CD1 mouse at 50 mg/kg, ip bid; assay type: ADME, organism-based, Plasma; parameters: dose 50 mg/kg, route intraperitoneal; settings: in vivo; method in brief: as §1
Mus musculus [3] = experiment: AUC in CD1 mouse at 50 mg/kg, ip; assay type: ADME, organism-based, Plasma; parameters: dose 50 mg/kg, route intraperitoneal; settings: in vivo; method in brief: as §1
Mus musculus [4] = experiment: Cmax in CD1 mouse at 25 mg/kg, ip; assay type: ADME, organism-based; parameters: dose 25 mg/kg, route intraperitoneal; settings: in vivo; method in brief: as §1
[5] = Chemical stability in aqueous solution assessed as compound isomerization/degradation at pH 10 after 3 days by HPLC/NMR analysis; assay type: physicochemical; settings: buffer, pH 10, 72 h
Bacillus atrophaeus = experiment: Antibacterial activity against Bacillus atrophaeus assessed as growth inhibition measured for 3 days by broth microdilution method; assay type: functional; method in brief: as §2
Mus musculus [6] = experiment: Apparent volume of distribution in CD1 mouse at 100 mg/kg, ip; assay type: ADME, organism-based; parameters: dose 100 mg/kg, route intraperitoneal; settings: in vivo; method in brief: as §1
Mus musculus [7] = experiment: Cmax in CD1 mouse at 50 mg/kg, ip bid; assay type: ADME, organism-based; parameters: dose 50 mg/kg, route intraperitoneal; settings: in vivo; method in brief: as §1
Salmonella enterica = experiment: Antibacterial activity against Salmonella enterica assessed as growth inhibition measured for 3 days by broth microdilution method; assay type: functional; method in brief: as §2
[8] = test system: Staphylococcus epidermidis; experiment: Antibacterial activity against Staphylococcus epidermidis 13518 assessed as growth inhibition measured for 3 days by broth microdilution method; assay type: functional; settings: Staphylococcus epidermidis, 13518, 72 h; method in brief: as §2
Shigella sonnei = experiment: Antibacterial activity against Shigella sonnei assessed as growth inhibition measured for 3 days by broth microdilution method; assay type: functional; method in brief: as §2
Mus musculus [9] = experiment: Apparent volume of distribution in CD1 mouse at 25 mg/kg, ip; assay type: ADME, organism-based; parameters: dose 25 mg/kg, route intraperitoneal; settings: in vivo; method in brief: as §1
Mus musculus [10] = experiment: Tmax in CD1 mouse at 50 mg/kg, ip bid; assay type: ADME, organism-based; parameters: dose 50 mg/kg, route intraperitoneal; settings: in vivo; method in brief: as §1
Mus musculus [11] = experiment: T>MIC in CD1 mouse at 25 mg/kg, ip; settings: route intraperitoneal; method in brief: as §1
Mus musculus [12] = experiment: Toxicity in CD1 mouse assessed as mortality at < 100 mg/kg, ip; assay type: organism-based; parameters: dose 100 mg/kg, route intraperitoneal; settings: in vivo
Method in brief: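 Female CD-1 mice were given the compound intraperitoneally in the PK dose groups. Mortality and clinical observations were recorded.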

Mus musculus [13] = experiment: AUC in CD1 mouse at 25 mg/kg, ip; assay type: ADME, organism-based, Plasma; parameters: dose 25 mg/kg, route intraperitoneal; settings: in vivo; method in brief: as §1
Mus musculus [14] = experiment: Half life in CD1 mouse at 25 mg/kg, ip; assay type: ADME, organism-based; parameters: dose 25 mg/kg, route intraperitoneal; settings: in vivo; method in brief: as §1
Mus musculus [15] = experiment: Tmax in CD1 mouse at 50 mg/kg, ip; assay type: ADME, organism-based; parameters: dose 50 mg/kg, route intraperitoneal; settings: in vivo; method in brief: as §1
Candida albicans = experiment: Antifungal activity against Candida albicans assessed as growth inhibition measured for 3 days by broth microdilution method; assay type: functional; settings: 72 h
Mus musculus [16] = experiment: Cmax in CD1 mouse at 50 mg/kg, ip; assay type: ADME, organism-based; parameters: dose 50 mg/kg, route intraperitoneal; settings: in vivo; method in brief: as §1
[17] = Clearance in CD1 mouse at 100 mg/kg, ip; assay type: ADME, organism-based; parameters: dose 100 mg/kg, route intraperitoneal; settings: in vivo
Method in brief: (§3)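 Female CD-1 mice received the test compound intraperitoneally, either as a single dose (25, 50 or 100 mg/kg) or as 50 mg/kg BID. Exposure was followed over time, and clearance was reported in mL/h/kg together with tmax, Cmax, half-life, VZ and AUC.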

Mus musculus [18] = experiment: T>MIC in CD1 mouse at 50 mg/kg, ip bid; settings: route intraperitoneal; method in brief: as §1
Acinetobacter baumannii = experiment: Antibacterial activity against Acinetobacter baumannii assessed as growth inhibition measured for 3 days by broth microdilution method; assay type: functional; method in brief: as §2
[19] = Clearance in CD1 mouse at 50 mg/kg, ip bid; assay type: ADME, organism-based; parameters: dose 50 mg/kg, route intraperitoneal; settings: in vivo; method in brief: as §3
Enterococcus faecalis = experiment: Antibacterial activity against Enterococcus faecalis 19433 assessed as growth inhibition measured for 3 days by broth microdilution method; assay type: functional; method in brief: as §2
[20] = Clearance in CD1 mouse at 25 mg/kg, ip; assay type: ADME, organism-based; parameters: dose 25 mg/kg, route intraperitoneal; settings: in vivo; method in brief: as §3
Escherichia coli = experiment: Antibacterial activity against Escherichia coli assessed as growth inhibition measured for 3 days by broth microdilution method; assay type: functional; method in brief: as §2
[21] = Aqueous solubility of the compound; assay type: physicochemical; settings: buffer
Mus musculus [22] = experiment: Cmax in CD1 mouse at 100 mg/kg, ip; assay type: ADME, organism-based; parameters: dose 100 mg/kg, route intraperitoneal; settings: in vivo; method in brief: as §1
Mus musculus [23] = experiment: Apparent volume of distribution in CD1 mouse at 50 mg/kg, ip; assay type: ADME, organism-based; parameters: dose 50 mg/kg, route intraperitoneal; settings: in vivo; method in brief: as §1
[24] = Inhibition of Bacillus anthracis UDP-GlcNAc 2-epimerase using UDP-GlcNAc as substrate preincubated for 15 mins by UDP-ManNAc dehydrogenase-coupled assay
Mus musculus [25] = experiment: Apparent volume of distribution in CD1 mouse at 50 mg/kg, ip bid; assay type: ADME, organism-based; parameters: dose 50 mg/kg, route intraperitoneal; settings: in vivo; method in brief: as §1
[26] = Clearance in CD1 mouse at 50 mg/kg, ip; assay type: ADME, organism-based; parameters: dose 50 mg/kg, route intraperitoneal; settings: in vivo; method in brief: as §3
Proteus mirabilis = experiment: Antibacterial activity against Proteus mirabilis assessed as growth inhibition measured for 3 days by broth microdilution method; assay type: functional; method in brief: as §2
Mus musculus [27] = experiment: Half life in CD1 mouse at 50 mg/kg, ip; assay type: ADME, organism-based; parameters: dose 50 mg/kg, route intraperitoneal; settings: in vivo; method in brief: as §1
Mus musculus [28] = experiment: Half life in CD1 mouse at 50 mg/kg, ip bid; assay type: ADME, organism-based; parameters: dose 50 mg/kg, route intraperitoneal; settings: in vivo; method in brief: as §1
Enterococcus faecium = experiment: Antibacterial activity against Enterococcus faecium 6569 assessed as growth inhibition measured for 3 days by broth microdilution method; assay type: functional; method in brief: as §2
Mus musculus [29] = experiment: Tmax in CD1 mouse at 100 mg/kg, ip; assay type: ADME, organism-based; parameters: dose 100 mg/kg, route intraperitoneal; settings: in vivo; method in brief: as §1
Mus musculus [30] = experiment: AUC in CD1 mouse at 100 mg/kg, ip; assay type: ADME, organism-based, Plasma; parameters: dose 100 mg/kg, route intraperitoneal; settings: in vivo; method in brief: as §1
Mus musculus [31] = experiment: Half life in CD1 mouse at 100 mg/kg, ip; assay type: ADME, organism-based; parameters: dose 100 mg/kg, route intraperitoneal; settings: in vivo; method in brief: as §1
Serratia marcescens = experiment: Antibacterial activity against Serratia marcescens assessed as growth inhibition measured for 3 days by broth microdilution method; assay type: functional; method in brief: as §2
Mus musculus [32] = experiment: T>MIC in CD1 mouse at 50 mg/kg, ip; settings: route intraperitoneal; method in brief: as §1
Mus musculus [33] = experiment: T>MIC in CD1 mouse at 100 mg/kg, ip; settings: route intraperitoneal; method in brief: as §1

Question: What does the source list for `O=C([O-])[C@H](Cc1ccccc1)N1C(=O)/C(=C\c2ccc(-c3ccc(Cl)c(Cl)c3)o2)NC1=S.[Na+]`?
Answer: Tmax (Mus musculus [1]): 4.8 min; MIC (Pseudomonas aeruginosa): > 25 µM; MIC (Streptococcus agalactiae): 3.9 µM; AUC (Mus musculus [2]): 1050 µg·h/mL; AUC (Mus musculus [3]): 480 µg·h/mL; Cmax (Mus musculus [4]): 68 µg/mL; Stability [5]: Stable; MIC (Bacillus atrophaeus): 7.8 µM; Vz (Mus musculus [6]): 0.18 L/kg; Cmax (Mus musculus [7]): 320 µg/mL; MIC (Salmonella enterica): > 25 µM; MIC [8]: 2 µM; MIC (Shigella sonnei): > 25 µM; Vz (Mus musculus [9]): 0.5 L/kg; Tmax (Mus musculus [10]): 3.08 h; T>MIC (Mus musculus [11]): 10.6 h; Activity (Mus musculus [12]): Non-toxic; AUC (Mus musculus [13]): 170 µg·h/mL; t1/2 (Mus musculus [14]): 2.4 h; Tmax (Mus musculus [15]): 0.5 h; MIC (Candida albicans): > 25 µM; Cmax (Mus musculus [16]): 140 µg/mL; CL/F [17]: 0.917 mL/min/kg; T>MIC (Mus musculus [18]): 18.3 h; MIC (Acinetobacter baumannii): > 25 µM; CL/F [19]: 0.783 mL/min/kg; MIC (Enterococcus faecalis): 15.6 µM; CL/F [20]: 2.33 mL/min/kg; MIC (Escherichia coli): > 25 µM; solubility [21]: soluble; Cmax (Mus musculus [22]): 490 µg/mL; Vz (Mus musculus [23]): 0.34 L/kg; Ki [24]: 82 µM; Vz (Mus musculus [25]): 0.24 L/kg; CL/F [26]: 1.67 mL/min/kg; MIC (Proteus mirabilis): > 25 µM; t1/2 (Mus musculus [27]): 2.3 h; t1/2 (Mus musculus [28]): 3.4 h; MIC (Enterococcus faecium): 15.6 µM; Tmax (Mus musculus [29]): 4.8 min; AUC (Mus musculus [30]): 1800 µg·h/mL; t1/2 (Mus musculus [31]): 2.2 h; MIC (Serratia marcescens): > 25 µM; T>MIC (Mus musculus [32]): 14.6 h; T>MIC (Mus musculus [33]): 19.4 h
